PKA-R2B activ: PKA-R2B complex activation | P22694+P31323 | PKA-R2B holoenzyme dissociation, Cy5-IP20 fluorescence polarization; R2B truncated from residue 108, S112A mutant; 0% DMSO only, 100% 113 µM cGMP | activation, % at 11.4 µM | 340,000 compounds, 0.079% hits | AID 504700;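 active = activation above a cutoff set at the mean over all compounds plus 3 SD, cut at about 18% in these data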;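 also: higher means more holoenzyme dissociation and a rise in polarization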
CTSL1 counter: blocks F. hepatica cathepsin L1 in PFM18AAP counter-screen. 300,000 compounds, 0.49% hits. recombinant F. hepatica cathepsin L1, Z-Leu-Arg-MCA fluorescence. inhibition, % at 5.96 µM;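 active = inhibition above the mean of all tested compounds plus 3 SD, set per screening campaign, cut at about 17% in these data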;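 also: 0% = plate median of test compound wells and 100% = 1 µM Z-Phe-Ala-diazomethylketone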
PKA-R1A activ: activators of PKA-R1A complex; P00514+P68181; 340,000 compounds, 0.083% hits; PKA-R1A dissociation, Cy5-IP20 fluorescence polarization; scaled: DMSO 0%, 113 µM cGMP 100%; activation, % at 11.4 µM;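 active = percent activation above the mean of all tested compounds plus 3 SD, cut at about 19% in these data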;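 also: higher means more PKAc released from R1A so a rise in polarization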
aDG glyco act: alpha-DG glycosylation activation. Pro5-aDG cells, alpha-DG glycosylation AlphaScreen (IIH6); 0% Pro5, 100% B10-LARGE cell signal. activation, % at 10 µM. 360,000 compounds, 0.22% hits;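 active = activation of at least 8% versus controls, or a plate z-score of at least 8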;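 also: Pro5 are CHO cells carrying HIG-tagged alpha-DG that lacks glycosylation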
UCH37 DUB inh: blocks the human deubiquitinase UCH37 | Q9Y5K5 | purified proteasome/UCH37, Ub-AMC cleavage fluorescence | inhibition, % (no concentration beside the values) | 330,000 compounds, 0.33% hits;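 active = mean inhibition over replicate wells above about 20%, limit read from the data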;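 also: 0% = compound-free wells with enzyme and 100% = wells lacking proteasome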
Target sequence (Q9Y5K5 whole entry, looked up): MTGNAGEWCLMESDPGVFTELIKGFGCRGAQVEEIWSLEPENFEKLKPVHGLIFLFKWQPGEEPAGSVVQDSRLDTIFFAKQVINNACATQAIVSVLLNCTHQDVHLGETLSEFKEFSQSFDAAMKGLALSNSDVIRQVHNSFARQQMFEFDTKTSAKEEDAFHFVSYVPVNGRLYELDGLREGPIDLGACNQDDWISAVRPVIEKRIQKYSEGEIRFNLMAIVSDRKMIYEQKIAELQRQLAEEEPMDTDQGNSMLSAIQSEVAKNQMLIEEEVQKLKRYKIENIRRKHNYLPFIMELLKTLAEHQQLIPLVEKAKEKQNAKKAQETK
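Signal – fluorescence, ex 355 nm, em 460 nm · System – Proteasome-bound UCH37 · Input – 0.15 nM proteasome as dispensed · Timing – 30 min preincubation with enzyme, 25 min cleavage at room temperature · Read-out basis – percent inhibition of cleavage signal versus uninhibited and no-proteasome wells · Medium – Tris-HCl pH 7.4 with ATP-MgCl2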
* marks the source's active call; other numbers are inactive results; nt = no result given. This is a sample that favours compounds with a hit; in the whole collection about 0.94% have one here.

SMILES	PKA-R2B activ	CTSL1 counter	PKA-R1A activ	aDG glyco act	UCH37 DUB inh
N#Cc1ccc(Oc2ccc(C=NO)cn2)cc1	nt	nt	nt	nt	4.9
Cc1c(Cl)cnc(NC(=O)COC(=O)c2ccc([N+](=O)[O-])s2)c1Cl	-5.6	58.9*	6.0	0.1	12.9
CC(=NNC(=O)c1ccc(NS(=O)(=O)c2cccs2)cc1)c1ccc(C(C)(C)C)cc1	nt	nt	nt	nt	-0.2
O=C(Nc1ccncc1)c1cccc(S(=O)(=O)N2CCc3ccccc32)c1	-10.5	16.8*	-5.2	2.2	4.5
C=CCN1C(=O)CSC1=NN=Cc1cccc([N+](=O)[O-])c1	nt	nt	nt	nt	2.1
CCOc1ccc(S(=O)(=O)N(C(=O)c2ccco2)c2cc3sc(=O)oc3c3ccccc23)cc1	-10.9	-3.5	-4.6	11.1*	4.9
O=C(Nc1nccs1)c1cccc(N2C(=O)C3C4C=CC(C4)C3C2=O)c1 (centres undefined)	-2.1	-3.4	-1.2	0.0	29.1*
COc1ccc2c(c1)CCCC2=NNC(=O)c1ccoc1C	nt	nt	nt	nt	0.3
CCOC(=O)N1CCN(C(=O)Nc2cccc3ccccc23)CC1	-8.7	17.4*	-0.4	-0.1	-1.6
COC(=O)Nc1ccc([N+](=O)[O-])cc1OC	9.6	1.4	-9.6	1.0	8.6
CC(=O)Nc1ccccc1NC(=O)CC(C)=NNC(=O)c1ccncc1	nt	nt	nt	nt	0.0
COc1ccc(Cc2nnc(SCC(=O)N3CCCCC3)o2)cc1	-1.8	17.2*	-14.4	0.1	5.7
COc1ccc2nc3cccc(OC)c3nc2c1	-5.0	19.1*	-3.4	0.1	3.1
CCOC(=O)CC(C)(C)C(C)=NNc1ccc([N+](=O)[O-])cc1[N+](=O)[O-]	nt	nt	nt	nt	5.9
Cc1ccc(N(C)S(=O)(=O)c2cccc(C(=O)NC3CC(C)(C)NC(C)(C)C3)c2)cc1	3.2	-0.5	6.0	0.0	1.8
OC12CCCCC1C(c1ccc3c(c1)OCO3)N(Cc1ccc(F)cc1)CC2 (centres undefined)	4.7	-0.3	-7.6	-0.1	29.2*
Cc1ccc(S(=O)(=O)N(C(=O)c2ccco2)c2cc3sc(=O)oc3c3ccccc23)cc1	-2.3	1.1	-3.4	6.6*	6.0
Cc1ccc(S(=O)(=O)N2CCOCC2)cc1C(=O)NCC1CCCO1 (centres undefined)	-3.0	28.1*	2.0	0.3	0.2
CN(C)C=NC(=S)Nc1ccccc1Cl	nt	nt	nt	nt	5.3
COC(=O)C1=C(C)N(C)C(C)=C(C(=O)OC)C1c1ccc(C(=O)OC)cc1	-13.1	0.3	-11.2	-0.1	-18.1
COC(=O)C1=C(C)N(C)C(=S)N(C)C1c1ccc(OC)cc1 (centres undefined)	4.7	17.4*	-1.7	0.5	2.7
Cc1cc(O)c2c(c1O)C(=O)[C@]13C(=C2O)C(=O)[C@@H]2[C@@H](O)[C@H]1[C@@H]1[C@H](O)[C@H]3C(=O)C3=C(O)c4c(O)cc(C)c(O)c4C(=O)[C@]312	5.2	nt	7.5	0.7	20.9*
CCOc1ccc(N=C2NC(=O)C(CC(=O)Nc3ccccc3)S2)cc1 (centres undefined)	-2.0	18.6*	-7.7	0.0	2.1
N/C(CCS(=O)(=O)c1ccc(Cl)cc1)=N\OC(=O)c1ccccc1Cl	-5.0	24.6*	-6.3	0.0	3.7
Cc1cc(=O)[nH]c(NN=C2CCCC/C2=C\c2ccccc2)n1	nt	nt	nt	nt	5.1
SMILES	PKA-R2B activ	CTSL1 counter	PKA-R1A activ	aDG glyco act	UCH37 DUB inh
CC1=C(N2CCCCC2)CCC1=O	-8.2	-3.9	-6.3	0.6	33.1*
COc1cccc(-c2noc(Cn3nc(C)c([N+](=O)[O-])c3C)n2)c1	-6.6	4.9	-2.7	1.5	24.4*
Cc1cccc2sc(N(CCN3CCOCC3)C(=O)CCS(=O)(=O)c3ccccc3)nc12	1.1	16.7*	11.2	1.3	4.1
O=C(NN=Cc1ccccc1O)C1SCCCS1	nt	nt	nt	nt	-36.0
C=C(C)COc1ccc(-c2n[nH]c(C)c2Oc2ccccc2OC)c(O)c1	-2.6	2.0	-12.1	0.0	34.7*
COc1ccc(C)cc1Nc1n[n+](C)c(-c2c3ccccc3cc3ccccc23)s1	-2.0	0.7	-4.0	-0.5	0.3
Cc1ccc(Cn2cccc2C=NNC(=S)Nc2ccc(C)cc2)cc1	nt	nt	nt	nt	3.1
CCOC(=O)c1nn(-c2ccc(C)cc2)c(=O)c2c(N)scc12	2.3	16.8*	-6.7	-0.1	3.2
C[C@]12CCC3C(CC[C@H]4CC(O)CC[C@]34C)C1CCC2=NNC(=O)c1ccncc1 (some centres undefined)	nt	nt	nt	nt	1.3
O=Cc1cc(N=Nc2ccc(S(=O)(=O)O)cc2)ccc1O	10.0	9.1	-1.6	0.0	21.3*
O=C(N/N=C/c1ccc([N+](=O)[O-])o1)c1ccc2c(c1)OCO2	3.4	nt	7.4	10.4*	nt
O=C1Nc2ccc(Cl)cc2/C1=C/C1CC=CCC1 (centres undefined)	-7.2	46.7*	-0.8	0.5	-1.2
CN(C)c1ccc(N/C(=N\S(=O)(=O)c2cccs2)c2ccccc2)cc1	0.6	-1.9	0.1	0.1	nt
O=C1C2CCCCN2C(=O)N1CCN1CCN(c2ccc([N+](=O)[O-])cc2)CC1 (centres undefined)	7.2	4.9	4.3	0.0	1.3
COc1ccc(C2=NN(C(=O)CSc3nnc(-c4ccccc4F)o3)C(c3ccco3)C2)cc1 (centres undefined)	-6.7	6.5	2.5	-0.1	5.7
O=C(Nc1cccc(N=Cc2cc(Cl)cc(Br)c2O)c1)c1ccco1	7.5	18.2*	3.3	-0.2	2.3
O=C1CC(C(=O)Nc2ccc(Br)cc2)S/C(=N\N=Cc2ccco2)N1 (centres undefined)	nt	nt	nt	nt	8.3
CC(=NNC(=O)c1ccoc1C)c1cccc(NC(=O)C2CC2)c1	nt	nt	nt	nt	2.2
CC1CCN(C2=C(NS(=O)(=O)c3ccccc3)C(=O)c3ccccc3C2=O)CC1	-6.5	-3.2	6.2	-0.3	3.3
CCCC1CCC(C2=N/C(=C\c3ccc(OC)c(OC)c3)C(=O)O2)CC1 (centres undefined)	-0.9	2.9	-7.5	0.1	-43.8
COc1ccc(C(=O)ON=C2CCCc3nonc32)cc1	nt	nt	nt	nt	0.8
CCCCNC(=O)Cn1nc(Cc2ccncc2)c2ccccc2c1=O	-6.8	0.7	-7.2	0.0	2.7
NC(=S)N/N=C/c1ccc(-c2ccc([N+](=O)[O-])cc2)o1	-13.5	22.1*	-0.1	0.0	nt
O=C1NCCCC2c3cc(O)c4ccccc4c3OC12N1CCCCC1 (centres undefined)	nt	28.8*	nt	nt	nt
Cc1n[nH]c(=O)nc1NN=Cc1ccc(O)c([N+](=O)[O-])c1	nt	nt	nt	nt	20.9*
SMILES	PKA-R2B activ	CTSL1 counter	PKA-R1A activ	aDG glyco act	UCH37 DUB inh
COc1ccc(N2C(=O)/C(=C/N(C)C)NC2=S)cc1	2.6	2.9	-0.7	0.4	22.5*
CN(C)C=c1sc2c(C#N)cc(C(=O)c3ccc(Br)cc3)n2c1=O	nt	nt	nt	nt	1.6
O=C(OCCCOC(=O)c1ccc([N+](=O)[O-])o1)c1ccc([N+](=O)[O-])o1	-7.1	22.6*	-1.3	1.1	5.1
Cc1ccc(NC(=O)c2sc(C)nc2C)c(C)c1	4.3	17.8*	-2.7	-0.1	-0.9
COc1cc(C=N/N=C2/NC(=O)C(Cc3ccccc3)S2)ccc1O (centres undefined)	nt	nt	nt	nt	7.5
CCc1ccc(N2C(=O)C(Cl)=C(N3CCOCC3)C2=O)cc1	-5.4	32.3*	1.5	0.1	3.4
